Assay results gathered from unrelated publications.
Protocols differ between the studies behind these lines.
Cnr2: Cannabinoid receptor 2 (Cnr2, Mus musculus, UniProt P47936)
G protein-coupled receptor 88: G protein-coupled receptor 88 (Homo sapiens, UniProt Q9GZN0)
SLCO1B3: Solute carrier organic anion transporter family member 1B3 (SLCO1B3, Homo sapiens, UniProt Q9NPD5)

Compound | target | test | test system | setting | endpoint | value
Cc1c(C(=O)c2cccc3ccccc23)c2cccc3c2n1[C@H](CN1CCOCC1)CO3 | Cnr2 | ligand displacement, radioligand |  | cell membranes | Ki | 0.0058 µM
OCCCCO | Cytochrome P450 2E1 (Cyp2e1, Rattus norvegicus, UniProt P05182) | enzyme activity, inhibitor | Fischer 344 rat, liver microsomes | 30 min | IC50 | 5800 µM
O=c1[nH]c2ccccc2n1C1CCN(CCCC(c2ccc(F)cc2)c2ccc(F)cc2)CC1 | Signal transducer and activator of transcription 5B, SH2 (STAT5B, Homo sapiens, UniProt P51692) | protein-protein interaction, inhibitor, FP |  |  | IC50 | 75.1 µM
CCCCOc1ccc([C@@H](CO)C(=O)N[C@H](C)c2ccccc2)cc1 | G protein-coupled receptor 88 | cAMP, agonist, TR-FRET |  |  | EC50 | 5.13 µM
O=C[C@H](C[C@@H]1CCNC1=O)NC(=O)[C@H](CC1CCCCC1)NC(=O)c1cc2ccccc2[nH]1 | Procathepsin L (CTSL, Homo sapiens, UniProt P07711) | enzyme activity, inhibitor |  |  | IC50 | 0.00021 µM
CCOC(=O)c1cncn1[C@H](C)c1ccccc1 | SLCO1B3 | transporter uptake, inhibitor, fluorescence | CHO | 30 min, pH 7.4 | IC50 | > 100 µM
CC(C)(C)[C@H](NC(=O)C(F)(F)F)C(=O)N1C[C@H]2[C@@H]([C@H]1C(=O)N[C@H](C#N)C[C@@H]1CCNC1=O)C2(C)C | SLCO1B3 | transporter uptake, inhibitor |  |  | Ki | 283 µM
CCCCCOc1ccc([C@@H](CO)C(=O)N[C@H](C)c2ccccc2)cc1 | G protein-coupled receptor 88 | cAMP, agonist, TR-FRET |  |  | EC50 | 3.24 µM
CCCCCCC(C)(C)c1cc(O)c2c(c1)OC(C)(C)[C@@H]1CC=C(C)C[C@@H]21 | Cnr2 | ligand displacement, radioligand |  | cell membranes | Ki | 0.0014 µM
